# Measured values taken from ChEMBL document CHEMBL3102806, “1,2,4-Triazole/oxime hybrids as new strategy for nitric oxide donors: Synthesis, anti-inflammatory, ulceroginicity and antiproliferative activities” (Eur J Med Chem, 2014).
# What was measured:
# Type in all cases: functional
# [1] = Growth inhibition of human UO31 cells after 48 hrs by sulforhodamine B assay; details: UO-31, 48 h
# Procedure, shortened: (§1)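 NCI 60-cell-line panel, five-dose run at 10-fold dilutions from 10^-4 to 10^-8 M, 48 h continuous exposure. Viability by SRB protein stain. Percent growth is taken from time-zero, untreated-control and treated absorbances. GI50 is the concentration giving a 50% lower net protein increase than in control cells. TGI is taken at Ti = Tz, LC50 at a 50% loss of initial protein.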
# HCT-15 = test: Growth inhibition of human HCT15 cells after 48 hrs by sulforhodamine B assay; details: HCT-15, 48 h
# Procedure, shortened: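 NCI full ~60 cell line panel. Five 10-fold concentrations from 10^-4 to 10^-8 M, 48 h continuous exposure, SRB protein read-out. Time-zero, control and treated absorbances give percentage growth. GI50 is the concentration where [(Ti−Tz)/(C−Tz)]×100 = 50; TGI is where Ti = Tz; LC50 is where [(Ti−Tz)/Tz]×100 = −50.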
# NCI-H522 = test: Growth inhibition of human NCI-H522 cells after 48 hrs by sulforhodamine B assay; details: NCI-H522, 48 h
# Procedure, shortened: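 NCI 60-cell-line panel (nine tumour subpanels), five-dose format: 10-fold dilutions from 10^-4 to 10^-8 M, 48 h continuous exposure, SRB protein stain. Percent growth at each level is derived from time-zero, untreated control and treated absorbances. GI50 is the concentration where [(Ti−Tz)/(C−Tz)]×100 = 50. Values outside the tested range are reported as above or below the limit.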
# SR = test: Growth inhibition of human SR cells after 48 hrs by sulforhodamine B assay; procedure, shortened: as §1
# [2] = read-out: LC50 (the source's name)
smiles,measurement,setting,value
COc1ccc(-c2nnc(SCC(=O)Nc3ccc(/C(C)=N/O)cc3)n2-c2ccccc2)cc1OC,GI50,[1],> 100 µM
same,TGI,[1],> 100 µM
same,CC50,[1]; [2],> 100 µM
same,GI50,HCT-15,> 100 µM
same,TGI,HCT-15,> 100 µM
same,CC50,HCT-15; [2],> 100 µM
same,GI50,NCI-H522,21.4 µM
same,TGI,NCI-H522,> 100 µM
same,CC50,NCI-H522; [2],> 100 µM
same,GI50,SR,> 100 µM
same,TGI,SR,> 100 µM
same,CC50,SR; [2],> 100 µM
